In article PMC12122681 (Nature Communications, 2025):

How the values were obtained:
fungal IPC synthase = settings: in words; cited from earlier work
[1] = tested on: unpurified membrane-embedded IPC synthase; settings: cited from earlier work
Aur1-Kei1 complex = assay: Thermal shift assay; assay type: binding, Saccharomyces cerevisiae; settings: 10 µM PI or 10 µM C6-ceramide, 1 h at 4 °C, 5% DMSO; compared to the control
Method in brief: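 nanoDSF on 0.1 mg/mL purified complex in 25 mM HEPES pH 7.5, 150 mM NaCl, 0.01% LMNG. Protein was held 1 h at 4 °C with final 10 µM PI or 10 µM C6-ceramide in 5% DMSO. Intrinsic fluorescence at 330 and 350 nm was read from 35 to 95 °C at […]. Tm was taken from the first-derivative peak of Em350/Em330, averaged over three measurements.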

[2] = biological target: the F158Y and A240C mutations (Aur1-Kei1 mutant complexes); assay: MST
[3] = biological target: His-tagged S. cerevisiae IPC synthase complex (Aur1-Kei1), wild type (S. cerevisiae) (UniProt P36107); assay: MST
[4] = biological target: His-tagged Aur1-Kei1 complex with Aur1 H157Y (S. cerevisiae) (UniProt P36107); assay: MST
cryo-EM structure = biological target: the molecule itself; assay: cryo-EM structure
[5] = biological target: the molecule itself; assay: SEC + cross-linking + native gel or EMSA

Question: Which “inhibition of fungal IPC synthase” value (fungal IPC synthase) does the source give for `CCCCCCCCCC[C@H](C)[C@@H](O)[C@@H](C)/C=C(C)/C=C(\C)C(=O)[C@H](C)/C=C(\C)C(=O)O[C@H](CO)[C@@H](O)[C@H](O)C(=O)O` [khafrefungin] here?
Answer: The value was “effective inhibitors of fungal IPC synthase”.

Question: Which “inhibition of fungal IPC synthase” value (fungal IPC synthase) does the source give for `C=C1/C=C(\C)[C@H](CC)CC(=O)[C@H](C)C(=O)[C@@](O)(CO)C/C(OC)=C/[C@@H](C)C1` [rustmicin] here?
Answer: Its value is “effective inhibitors of fungal IPC synthase”.

Question: With ceramide as the molecule, how does the “kinetic value for ceramide” value [1] read?
Answer: Its value is 3 µM.

Question: What about the “effect on protein stability” value (Aur1-Kei1 complex) of the same molecule?
Answer: Its value is “did not enhance protein stability”.

Question: Which results are given for Aureobasidin A (peptide)?
Answer: fold weakening of the binding affinity against the WT complex [2]: 1.5 to 2 fold; Kd [3]: 57.7 nM; fold reduction in binding affinity against the WT complex [4]: 30 fold

B1: S. cerevisiae Aur1, catalytic subunit of IPC synthase (enzyme)
chain: MANPFSRWFLSERPPNCHVADLETSLDPHQTLLKVQKYKPALSDWVHYIFLGSIMLFVFITNPAPWIFKILFYCFLGTLFIIPATSQFFFNALPILTWVALYFTSSYFPDDRRPPITVKVLPAVETILYGDNLSDILATSTNSFLDILAWLPYGLFHFGAPFVVAAILFVFGPPTVLQGYAFAFGYMNLFGVIMQNVFPAAPPWYKILYGLQSANYDMHGSPGGLARIDKLLGINMYTTAFSNSSVIFGAFPSLHSGCATMEALFFCYCFPKLKPLFIAYVCWLWWSTMYLTHHYFVDLMAGSVLSYVIFQYTKYTHLPIVDTSLFCRWSYTSIEKYDISKSDPLAADSNDIESVPLSNLELDFDLNMTDEPSVSPSLFDGSTSVSRSSATSITSLGVKRA
modifications: two major bands likely correspond to the glycosylated and non-glycosylated forms (sites not given)
Question: For B1, which “stoichiometry N” value (cryo-EM structure) is on record?
Answer: The value was 2.

B2: S. cerevisiae IPC synthase complex (Aur1-Kei1 complex), wild type (complex)
chain 1: B1 chain
chain 2: MRSSLLTLPKSFLGFMPLYLAVEIVLGISILNKCSGAYGILALFTGHPLDFMQWIAYLWSVFTLIVFSQGLYLIHKPNLLVFSQICVLYTIDTISTCFFTLWFTTQWFTLEDTANIDGNNALQSNPISTGKLTERGIDISKQSATESYEYTMTILITLVSLIFRFYFNFILASFVQELLHHPKYLVDRDDVEQNLKNKPIWKRLWAKSQKGCYKLCKNLLE
modifications: two major bands likely correspond to the glycosylated and non-glycosylated forms (sites not given)
Question: For B2, which “stoichiometry N” value [5] is on record?
Answer: Its value is 2.
